Data taken from ChEMBL document CHEMBL1128497, “Synthesis and in vitro and in vivo antitumor activity of a series of trans platinum antitumor complexes” (J Med Chem, 1995).
Several values for one entry are separate records, joined by “and”; a condition that tells them apart may be missing. Equal entries are not always repeated. Activity calls are given as the source filed them. No cut-off for these calls is given here.

Columns and labels:
Mus musculus [1] = experiment: In Vivo Antitumor activity by ip administration against Murine ADJ/PC6 (sc) Plasmacytoma in mice; assay type: functional, organism-based; details: Plasma
How it was run: (§1)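 ADJ/PC6 plasmacytoma (or its cisplatin-resistant subline) was implanted sc as 1 mm3 fragments. On day 20 mice received a single ip injection of drug as a sonicated suspension in arachis oil, at halving doses. Ten days later tumors were dissected and weighed against controls. […] Therapeutic index is MTD/ED90, alongside LD50.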

Mus musculus [2] = experiment: Ability to inhibit Antitumor activity against PXN/109T/C Human Ovarian Cracinoma xenograft in mice at dose 10 mg/kg by ip administration; assay type: functional, organism-based; design: dose 10 mg/kg
How it was run: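 Human ovarian carcinoma xenografts were grown subcutaneously in female Balb C nude mice. Tumors were measured weekly until they doubled their starting volume. Growth delay is the difference in doubling time between treated and control tumors.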

41M [3] = experiment: In vitro antitumor activity against 41McisR cell line.; assay type: functional, cell-based, Homo sapiens
How it was run: (§2)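 Human ovarian carcinoma monolayers were grown in DMEM with 10% FCS, insulin and hydrocortisone under 10% CO2. Cells were seeded at 5 × 10^3–1 × 10^4 per well and left to attach overnight. Drugs were freshly dissolved in 0.9% saline (1 mM or 500 μM stocks) and added to quadruplicate wells for 96 h. Cell mass was read by SRB staining. IC50 values are means of at least two experiments.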

A2780 [4] = experiment: In vitro antitumor activity against A2780 cell line.; assay type: functional, cell-based, Homo sapiens; how it was run: as §2
[5] = In vivo antitumor activity by i.p. administration against murine ADJ/PC6 (sc) plasmacytoma.; assay type: ADME, organism-based; details: mouse, ip
CH1 [6] = experiment: (§3) In vitro antitumor activity against CH1 cell line.; assay type: functional, cell-based, Homo sapiens; how it was run: as §2
A2780 [7] = experiment: In vitro antitumor activity against A2780cisR cell line.; assay type: functional, cell-based, Homo sapiens; how it was run: as §2
Mus musculus [8] = experiment: In Vivo Antitumor activity against the acquired cisplatin-resistant ADJ/PC6 Plasmacytoma (ADJ/PC6cisR) in mice; assay type: ADME, organism-based
CH1 [9] = experiment: In vitro antitumor activity against CH1cisR cell line.; assay type: functional, cell-based, Homo sapiens; how it was run: as §2
41M [10] = experiment: In vitro antitumor activity against 41M cell line.; assay type: functional, cell-based, Homo sapiens; how it was run: as §2
SK-OV-3 = experiment: In vitro antitumor activity against SK-OV-3 cell line.; assay type: functional, cell-based, Homo sapiens; how it was run: as §2
CH1 [11] = experiment: as §3; assay type: functional, cell-based, Homo sapiens; how it was run: as §2; remark: listed apart in the source
Mus musculus [12] = experiment: In Vivo Antitumor activity by ip administration against Murine ADJ/PC6 (sc) Plasmacytoma in mice; - = 90% tumor inhibition not obtained; assay type: functional, organism-based; details: Plasma; how it was run: as §1

trans-a-ammine-b,d-dichloro-f-(2-methyl1-2-propylamine)-c,e-dihydroxoplatinium (IV) [listing 1 of 2 here]
ED90 (Mus musculus [1]): 4.9 mg/kg and 4.7 mg/kg | Growth delay (Mus musculus [2]): 13.4 days

CISPLATIN
IC50 (41M [3]): 1200 nM | IC50 (A2780 [4]): 330 nM | LD50 [5]: 11.3 mg/kg | IC50 (CH1 [6]): 110 nM | IC50 (A2780 [7]): 5200 nM | LD50 (Mus musculus [8]): 11 mg/kg | IC50 (CH1 [9]): 710 nM | IC50 (41M [10]): 260 nM | IC50 (SK-OV-3): 4400 nM

trans-a-ammine-b,d-dichloro-f-(2-methyl1-2-propylamine)-c,e-dihydroxoplatinium (IV) [listing 2 of 2 here]
IC50 (41M [3]): 8000 nM and 900 nM | IC50 (A2780 [4]): 800 nM and 210 nM | LD50 [5]: 35.5 mg/kg and 35 mg/kg | IC50 (CH1 [11]): 1100 nM | IC50 (CH1 [6]): 740 nM | IC50 (A2780 [7]): 8500 nM and 4200 nM | IC50 (CH1 [9]): 3400 nM and 1620 nM | IC50 (41M [10]): 4500 nM and 1100 nM | IC50 (SK-OV-3): 34000 nM and 4700 nM

TRANSPLATIN
ED90 (Mus musculus [12]): inactive
